Source: ChEMBL document CHEMBL2331444, “Design, development and evaluation of novel dual PPARδ/PPARγ agonists” (Bioorg Med Chem Lett, 2013)
The source made the active and inactive calls.

Key:
Type in all cases: cell-based
[1] = target: T1, Peroxisome proliferator-activated receptor delta (Mus musculus) (UniProt P35396); assay: Agonist activity at PPARdelta in mouse 3T3L1 cells assessed as upregulation of PDK4 mRNA level at 10 uM after 6 days […] relative to control; conditions: 3T3-L1
T1 sequence (whole entry): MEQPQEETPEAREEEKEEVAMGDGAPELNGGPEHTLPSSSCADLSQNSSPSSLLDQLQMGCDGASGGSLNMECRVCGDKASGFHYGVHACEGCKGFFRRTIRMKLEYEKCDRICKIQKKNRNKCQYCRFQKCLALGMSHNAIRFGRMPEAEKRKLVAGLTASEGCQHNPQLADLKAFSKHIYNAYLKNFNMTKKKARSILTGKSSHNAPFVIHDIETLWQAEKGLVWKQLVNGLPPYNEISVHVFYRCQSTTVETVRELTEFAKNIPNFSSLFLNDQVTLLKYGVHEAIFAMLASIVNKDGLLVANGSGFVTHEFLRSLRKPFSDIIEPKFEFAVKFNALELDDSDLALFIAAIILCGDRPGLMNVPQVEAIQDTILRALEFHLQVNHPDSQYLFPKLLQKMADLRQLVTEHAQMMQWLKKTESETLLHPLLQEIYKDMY

[2] = target: T2, Peroxisome proliferator-activated receptor gamma (Homo sapiens) (UniProt P37231); assay: Transactivation of PPARgamma (unknown origin) expressed in HEK293 cells co-transfected with AP2-PPRE by luciferase reporter gene assay
T2 sequence (whole entry): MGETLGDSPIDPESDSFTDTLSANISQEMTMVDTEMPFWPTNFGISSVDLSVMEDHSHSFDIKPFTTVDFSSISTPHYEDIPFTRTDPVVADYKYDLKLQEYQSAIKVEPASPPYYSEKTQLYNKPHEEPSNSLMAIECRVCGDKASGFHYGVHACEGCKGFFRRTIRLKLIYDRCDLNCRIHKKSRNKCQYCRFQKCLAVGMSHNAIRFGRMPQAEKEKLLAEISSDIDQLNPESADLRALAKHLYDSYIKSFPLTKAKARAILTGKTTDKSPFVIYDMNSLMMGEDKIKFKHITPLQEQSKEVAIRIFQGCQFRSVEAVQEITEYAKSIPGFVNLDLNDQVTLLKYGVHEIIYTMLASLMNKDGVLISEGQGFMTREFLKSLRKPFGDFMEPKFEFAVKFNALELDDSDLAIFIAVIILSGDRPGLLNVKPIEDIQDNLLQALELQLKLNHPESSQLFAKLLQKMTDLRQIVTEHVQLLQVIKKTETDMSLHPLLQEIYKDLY
Method in brief: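 PPRE reporter plasmid (AP2 promoter element) transiently co-transfected into HEK-293 cells with RXR, PPARγ and β-galactosidase vectors using Lipofectamine 2000. Cells were treated across a dose–response series, plotted on a log(μM) axis from about −2 to 2. Luciferase was read as relative light units on a luminometer and normalised to β-galactosidase activity measured with ONPG.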

[3] = target: T3, Peroxisome proliferator-activated receptor gamma (Mus musculus) (UniProt P37238); assay: Agonist activity at PPARgamma in mouse 3T3L1 cells assessed as downregulation of DGAT mRNA level at 10 uM after 6 days […] relative to control; conditions: 3T3-L1
T3 sequence (whole entry): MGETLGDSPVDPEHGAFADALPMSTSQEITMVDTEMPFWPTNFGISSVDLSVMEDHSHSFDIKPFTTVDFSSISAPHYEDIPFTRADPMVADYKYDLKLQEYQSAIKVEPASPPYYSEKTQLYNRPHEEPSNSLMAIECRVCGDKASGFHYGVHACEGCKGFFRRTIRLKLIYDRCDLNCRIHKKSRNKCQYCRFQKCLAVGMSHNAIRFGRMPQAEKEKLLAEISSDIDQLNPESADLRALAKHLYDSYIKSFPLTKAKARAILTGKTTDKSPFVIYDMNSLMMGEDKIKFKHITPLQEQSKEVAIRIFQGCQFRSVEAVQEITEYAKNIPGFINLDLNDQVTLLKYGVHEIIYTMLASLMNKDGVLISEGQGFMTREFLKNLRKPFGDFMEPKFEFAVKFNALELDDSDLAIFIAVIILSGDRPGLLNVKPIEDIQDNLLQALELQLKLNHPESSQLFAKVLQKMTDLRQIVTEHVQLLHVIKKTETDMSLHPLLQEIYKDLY

[4] = target: T3, Peroxisome proliferator-activated receptor gamma (Mus musculus); assay: Agonist activity at PPARgamma in mouse 3T3L1 cells assessed as upregulation of HSL mRNA level at 10 uM after 6 days […] relative to control; conditions: 3T3-L1
[5] = target: T3, Peroxisome proliferator-activated receptor gamma (Mus musculus); assay: Agonist activity at PPARgamma in mouse 3T3L1 cells assessed as downregulation of FATP mRNA level at 10 uM after 6 days […] relative to control; conditions: 3T3-L1
[6] = target: T3, Peroxisome proliferator-activated receptor gamma (Mus musculus); assay: Agonist activity at PPARgamma in mouse 3T3L1 cells assessed as upregulation of ATGL mRNA level at 10 uM after 6 days […] relative to control; conditions: 3T3-L1
[7] = target: T3, Peroxisome proliferator-activated receptor gamma (Mus musculus); assay: Agonist activity at PPARgamma in mouse 3T3L1 cells assessed as downregulation of FABP mRNA level at 10 uM after 6 days […] relative to control; conditions: 3T3-L1
[8] = target: T3, Peroxisome proliferator-activated receptor gamma (Mus musculus); assay: Agonist activity at PPARgamma in mouse 3T3L1 cells assessed as upregulation of ADPN mRNA level at 10 uM after 6 days […] relative to control; conditions: 3T3-L1
[9] = target: T3, Peroxisome proliferator-activated receptor gamma (Mus musculus); assay: Agonist activity at PPARgamma in mouse 3T3L1 cells assessed as upregulation of MCAD mRNA level at 10 uM after 6 days […] relative to control; conditions: 3T3-L1
[10] = target: T3, Peroxisome proliferator-activated receptor gamma (Mus musculus); assay: Agonist activity at PPARgamma in mouse 3T3L1 cells assessed as downregulation of CD36 mRNA level at 10 uM after 6 days […] relative to control; conditions: 3T3-L1

Measured: Activity

Cc1ccc(CNCCCN(Cc2ccc(C(=O)O)cc2)Cc2cc(C(F)(F)F)cc(C(F)(F)F)c2)cc1
active: all assays above
